The test system of data set [1] is Pancreatic islet. Nature of the data set: Induction of beta-cell proliferation in human pancreatic islets at 30 uM incubated for 96 hrs by Ki67 and insulin immunolabelling method. Format: functional, cell-based. An outline of the steps:
(§1)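 Human islets from the NIH/NIDDK IIDP dispersed onto coverslips with Accutase, then treated with compound or vehicle (0.1% DMSO) in RPMI1640 complete medium for 96 h. Cells fixed, stained for insulin and Ki67, imaged; Ki67/insulin double-positive and total insulin-positive cells counted. Islets from 3 to 5 adult donors, at least 1000 beta cells counted per donor; n = 4–5, SEM.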

Data set [2] relates to Pancreatic islet. Nature of the data set: Induction of beta-cell proliferation in human pancreatic islets at 10 uM incubated for 96 hrs by Ki67 and insulin immunolabelling method. The format is functional, cell-based. Summed up:
as §1

Data set [3] concerns the target Death-associated protein kinase 3 (Homo sapiens) (UniProt O43293). Nature of the data set: Inhibition of human DAPK3 expressed in bacterial expression system assessed as remaining enzyme activity at 10 uM by kinome scan assay.
The target in data set [4] is Interleukin-1 receptor-associated kinase 3 (Homo sapiens) (UniProt Q9Y616). Kind of data set: Inhibition of human IRAK3 expressed in bacterial expression system assessed as remaining enzyme activity at 10 uM by kinome scan assay.
Sequence of Interleukin-1 receptor-associated kinase 3 (Homo sapiens) (Q9Y616 whole entry): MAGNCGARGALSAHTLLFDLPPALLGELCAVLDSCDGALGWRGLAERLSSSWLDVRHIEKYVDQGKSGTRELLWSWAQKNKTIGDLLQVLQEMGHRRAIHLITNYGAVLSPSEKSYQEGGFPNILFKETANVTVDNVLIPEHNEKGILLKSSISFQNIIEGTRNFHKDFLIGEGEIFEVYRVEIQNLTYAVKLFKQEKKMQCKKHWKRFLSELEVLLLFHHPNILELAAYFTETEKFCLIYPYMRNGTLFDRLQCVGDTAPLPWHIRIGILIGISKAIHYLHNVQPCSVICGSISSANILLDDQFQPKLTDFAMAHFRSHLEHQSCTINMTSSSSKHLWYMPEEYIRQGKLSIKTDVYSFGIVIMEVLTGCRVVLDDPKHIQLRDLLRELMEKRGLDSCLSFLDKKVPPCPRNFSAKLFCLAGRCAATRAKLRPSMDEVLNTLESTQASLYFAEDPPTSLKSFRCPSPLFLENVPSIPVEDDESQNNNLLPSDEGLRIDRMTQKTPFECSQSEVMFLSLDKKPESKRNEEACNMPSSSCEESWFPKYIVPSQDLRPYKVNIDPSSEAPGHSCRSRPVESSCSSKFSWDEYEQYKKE
For data set [5], the target named is Cyclin-dependent kinase 8 (Homo sapiens) (UniProt P49336). Nature of the data set: Inhibition of human CDK8 expressed in bacterial expression system assessed as remaining enzyme activity at 10 uM by kinome scan assay.
Sequence of Cyclin-dependent kinase 8 (Homo sapiens) (P49336 whole entry): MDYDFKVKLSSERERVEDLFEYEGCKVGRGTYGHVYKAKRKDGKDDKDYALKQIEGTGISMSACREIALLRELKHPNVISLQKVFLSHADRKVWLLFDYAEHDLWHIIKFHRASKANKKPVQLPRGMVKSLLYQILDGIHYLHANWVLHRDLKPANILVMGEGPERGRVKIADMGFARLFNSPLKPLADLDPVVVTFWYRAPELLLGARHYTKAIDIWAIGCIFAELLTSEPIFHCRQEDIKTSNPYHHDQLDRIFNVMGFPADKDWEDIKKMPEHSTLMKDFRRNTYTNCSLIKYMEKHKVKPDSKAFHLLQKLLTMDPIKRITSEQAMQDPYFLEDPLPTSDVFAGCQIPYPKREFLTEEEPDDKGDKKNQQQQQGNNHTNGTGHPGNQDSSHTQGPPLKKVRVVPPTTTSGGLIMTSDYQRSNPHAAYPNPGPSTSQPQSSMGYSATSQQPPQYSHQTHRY
In data set [6] the target is Citron Rho-interacting kinase (Homo sapiens) (UniProt O14578). Kind of data set: Inhibition of human CIT expressed in bacterial expression system assessed as remaining enzyme activity at 10 uM by kinome scan assay.
The target in data set [7] is Casein kinase II subunit alpha (Homo sapiens) (UniProt P68400). Nature of the data set: Inhibition of human CSNK2A1 expressed in mammalian expression system assessed as remaining enzyme activity at 10 uM by kinome scan assay.
Data set [8] deals with Death-associated protein kinase 2 (Homo sapiens) (UniProt Q9UIK4). Kind of data set: Inhibition of human DAPK2 expressed in bacterial expression system assessed as remaining enzyme activity at 10 uM by kinome scan assay.
The target in data set [9] is Casein kinase I isoform alpha (Homo sapiens) (UniProt P48729). Nature of the data set: Inhibition of human CSNK1A1 expressed in mammalian expression system assessed as remaining enzyme activity at 10 uM by kinome scan assay.
The target in data set [10] is Serine/threonine-protein kinase 17B (Homo sapiens) (UniProt O94768). Nature of the data set: Inhibition of human DRAK2 expressed in bacterial expression system assessed as remaining enzyme activity at 10 uM by kinome scan assay.
Sequence of Serine/threonine-protein kinase 17B (Homo sapiens) (O94768 whole entry): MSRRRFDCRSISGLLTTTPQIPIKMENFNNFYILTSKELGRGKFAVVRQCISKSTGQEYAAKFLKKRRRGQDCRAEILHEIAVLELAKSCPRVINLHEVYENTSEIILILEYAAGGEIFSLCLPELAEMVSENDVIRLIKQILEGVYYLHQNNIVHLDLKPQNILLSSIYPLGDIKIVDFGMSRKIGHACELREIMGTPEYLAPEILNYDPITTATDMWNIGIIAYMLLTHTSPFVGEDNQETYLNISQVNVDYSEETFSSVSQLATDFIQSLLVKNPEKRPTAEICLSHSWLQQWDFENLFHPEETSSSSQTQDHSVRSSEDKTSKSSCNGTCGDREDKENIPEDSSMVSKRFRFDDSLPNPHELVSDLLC
Data set [11] addresses TGF-beta receptor type-2 (Homo sapiens) (UniProt P37173). Nature of the data set: Inhibition of human TGFBR2 expressed in bacterial expression system assessed as remaining enzyme activity at 10 uM by kinome scan assay.
Data set [12] addresses Phosphatidylinositol 4-kinase beta (Homo sapiens) (UniProt Q9UBF8). Kind of data set: Inhibition of human PIK4CB expressed in mammalian expression system assessed as remaining enzyme activity at 10 uM by kinome scan assay.
In data set [13] the target is Serine/threonine-protein kinase pim-1 (Homo sapiens) (UniProt P11309). Nature of the data set: Inhibition of human PIM1 expressed in bacterial expression system assessed as remaining enzyme activity at 10 uM by kinome scan assay.
The target in data set [14] is Dual specificity tyrosine-phosphorylation-regulated kinase 1B (Homo sapiens) (UniProt Q9Y463). Kind of data set: Inhibition of human DYRK1B expressed in bacterial expression system assessed as remaining enzyme activity at 10 uM by kinome scan assay.
Sequence of Dual specificity tyrosine-phosphorylation-regulated kinase 1B (Homo sapiens) (Q9Y463 whole entry, looked up): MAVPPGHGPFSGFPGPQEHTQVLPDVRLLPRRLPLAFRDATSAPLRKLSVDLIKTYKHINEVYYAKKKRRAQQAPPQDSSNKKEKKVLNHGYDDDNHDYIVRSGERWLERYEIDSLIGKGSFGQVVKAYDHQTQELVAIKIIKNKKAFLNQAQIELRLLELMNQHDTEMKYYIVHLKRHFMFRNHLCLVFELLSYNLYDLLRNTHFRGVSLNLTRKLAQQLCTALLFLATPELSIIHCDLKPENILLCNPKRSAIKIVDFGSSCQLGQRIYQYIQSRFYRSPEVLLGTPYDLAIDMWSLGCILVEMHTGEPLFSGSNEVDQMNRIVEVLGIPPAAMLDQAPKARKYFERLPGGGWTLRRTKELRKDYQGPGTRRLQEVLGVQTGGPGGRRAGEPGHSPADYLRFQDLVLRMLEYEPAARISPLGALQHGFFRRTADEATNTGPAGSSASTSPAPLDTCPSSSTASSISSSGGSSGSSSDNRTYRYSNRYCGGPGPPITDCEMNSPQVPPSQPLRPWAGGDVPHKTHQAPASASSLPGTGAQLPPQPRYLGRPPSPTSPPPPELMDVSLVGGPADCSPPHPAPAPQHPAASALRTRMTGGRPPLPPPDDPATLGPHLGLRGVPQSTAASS
The target of data set [15] is Homeodomain-interacting protein kinase 3 (Homo sapiens) (UniProt Q9H422). Kind of data set: Inhibition of human HIPK3 expressed in mammalian expression system assessed as remaining enzyme activity at 10 uM by kinome scan assay.
Data set [16] deals with Homeodomain-interacting protein kinase 1 (Homo sapiens) (UniProt Q86Z02). Nature of the data set: Inhibition of human HIPK1 expressed in mammalian expression system assessed as remaining enzyme activity at 10 uM by kinome scan assay.
Data set [17] deals with Homeodomain-interacting protein kinase 2 (Homo sapiens) (UniProt Q9H2X6). Nature of the data set: Inhibition of human HIPK2 expressed in mammalian expression system assessed as remaining enzyme activity at 10 uM by kinome scan assay.
Data set [18] deals with Cyclin-dependent kinase-like 5 (Homo sapiens) (UniProt O76039). Kind of data set: Inhibition of human CDKL5 expressed in mammalian expression system assessed as remaining enzyme activity at 10 uM by kinome scan assay.
The target of data set [19] is Casein kinase II subunit alpha' (Homo sapiens) (UniProt P19784). Nature of the data set: Inhibition of human CSNK2A2 expressed in mammalian expression system assessed as remaining enzyme activity at 10 uM by kinome scan assay.
Data set [20] addresses Interleukin-1 receptor-associated kinase 1 (Homo sapiens) (UniProt P51617). Kind of data set: Inhibition of human IRAK1 expressed in mammalian expression system assessed as remaining enzyme activity at 10 uM by kinome scan assay.
Data set [21] concerns the target Cyclin-dependent kinase 7 (Homo sapiens) (UniProt P50613). Kind of data set: Inhibition of human CDK7 expressed in mammalian expression system assessed as remaining enzyme activity at 10 uM by kinome scan assay.
The target of data set [22] is Phosphatidylinositol 5-phosphate 4-kinase type-2 gamma (Homo sapiens) (UniProt Q8TBX8). Kind of data set: Inhibition of human PIP5K2C expressed in mammalian expression system assessed as remaining enzyme activity at 10 uM by kinome scan assay.
Sequence of Phosphatidylinositol 5-phosphate 4-kinase type-2 gamma (Homo sapiens) (Q8TBX8 whole entry, canonical isoform): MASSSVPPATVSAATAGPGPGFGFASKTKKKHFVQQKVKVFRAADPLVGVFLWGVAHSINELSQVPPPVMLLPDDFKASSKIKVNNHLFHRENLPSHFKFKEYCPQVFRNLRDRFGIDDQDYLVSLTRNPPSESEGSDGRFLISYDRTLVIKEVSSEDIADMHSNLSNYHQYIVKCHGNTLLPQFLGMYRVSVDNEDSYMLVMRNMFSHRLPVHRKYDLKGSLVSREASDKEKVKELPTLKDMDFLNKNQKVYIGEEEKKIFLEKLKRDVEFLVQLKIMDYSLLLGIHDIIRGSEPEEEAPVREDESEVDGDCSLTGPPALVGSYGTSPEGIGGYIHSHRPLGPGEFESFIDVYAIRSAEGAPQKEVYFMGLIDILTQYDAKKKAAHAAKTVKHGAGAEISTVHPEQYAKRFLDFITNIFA
Data set [23] has as its target Casein kinase I isoform gamma-2 (Homo sapiens) (UniProt P78368). Kind of data set: Inhibition of human CSNK1G2 expressed in bacterial expression system assessed as remaining enzyme activity at 10 uM by kinome scan assay.
For data set [24], the target named is Cyclin-dependent kinase 19 (Homo sapiens) (UniProt Q9BWU1). Kind of data set: Inhibition of human CDK11 expressed in bacterial expression system assessed as remaining enzyme activity at 10 uM by kinome scan assay.
The nature of data set [25]: Toxicity in human pancreatic islets at >10 uM. Particulars: pancreatic islet.
Data set [26] deals with Death-associated protein kinase 1 (Homo sapiens) (UniProt P53355). Nature of the data set: Inhibition of human DAPK1 expressed in bacterial expression system assessed as remaining enzyme activity at 10 uM by kinome scan assay.
The target of data set [27] is Serine/threonine-protein kinase pim-2 (Homo sapiens) (UniProt Q9P1W9). Kind of data set: Inhibition of human PIM2 expressed in bacterial expression system assessed as remaining enzyme activity at 10 uM by kinome scan assay.
Sequence of Serine/threonine-protein kinase pim-2 (Homo sapiens) (Q9P1W9 whole entry, looked up): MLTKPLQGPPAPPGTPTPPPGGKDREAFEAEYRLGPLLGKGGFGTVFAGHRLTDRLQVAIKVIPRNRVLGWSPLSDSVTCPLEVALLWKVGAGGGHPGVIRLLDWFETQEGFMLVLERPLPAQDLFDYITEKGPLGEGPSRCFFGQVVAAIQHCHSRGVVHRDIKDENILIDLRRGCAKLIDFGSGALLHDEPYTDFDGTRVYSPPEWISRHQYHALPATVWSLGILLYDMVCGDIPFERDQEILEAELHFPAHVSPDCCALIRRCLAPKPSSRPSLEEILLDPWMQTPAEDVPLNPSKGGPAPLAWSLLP
Data set [28] addresses Ribosomal protein S6 kinase alpha-4 (Homo sapiens) (UniProt O75676). Kind of data set: Inhibition of human RPS6KA4 (Kin.Dom.2-C-terminal) expressed in mammalian expression system assessed as remaining enzyme activity at 10 uM by kinome scan assay.
Data set [29] is described as follows: Toxicity in human pancreatic islets at 30 uM. The format is cell-based. The settings on record: pancreatic islet.
In data set [30] the test system is Pancreatic islet. Kind of data set: Induction of beta-cell proliferation in human pancreatic islets incubated for 96 hrs by Ki67 and insulin immunolabelling method. Format: functional, cell-based. Summed up: as §1
Data set [31] has as its target Dual specificity tyrosine-phosphorylation-regulated kinase 1A (Rattus norvegicus) (UniProt Q63470). Kind of data set: Inhibition of DYRK1A in rat R7T1 cells expressing expressing NFAT2-GFP assessed as induction of NFAT2-GFP nuclear translocation at 10 uM incubated for 24 hrs by. Format: cell-based. Summed up: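 Immortalized R7T1 rat beta cells infected with adenovirus expressing NFAT2-GFP for 48 h, then exposed to compound at 10 μM for a further 24 h. Cells imaged and NFAT2-GFP nuclear translocation scored as nuclear frequency, at least 1000 cells counted; n = 3, SEM.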

The source made the active and inactive calls. The rule behind the calls is not given here.

Sequence of Casein kinase I isoform gamma-2 (Homo sapiens) (P78368 whole entry, looked up, canonical isoform): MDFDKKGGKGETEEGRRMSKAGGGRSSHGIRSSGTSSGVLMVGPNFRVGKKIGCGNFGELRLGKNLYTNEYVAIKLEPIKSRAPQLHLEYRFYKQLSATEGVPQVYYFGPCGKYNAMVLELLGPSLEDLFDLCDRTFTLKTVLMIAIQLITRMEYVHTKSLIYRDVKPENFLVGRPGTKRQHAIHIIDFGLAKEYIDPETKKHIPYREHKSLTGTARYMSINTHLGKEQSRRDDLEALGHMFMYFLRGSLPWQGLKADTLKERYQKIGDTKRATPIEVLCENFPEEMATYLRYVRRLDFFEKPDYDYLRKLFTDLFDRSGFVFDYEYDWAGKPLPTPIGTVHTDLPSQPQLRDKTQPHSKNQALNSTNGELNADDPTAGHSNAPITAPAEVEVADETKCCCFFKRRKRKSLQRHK
Sequence of Ribosomal protein S6 kinase alpha-4 (Homo sapiens) (O75676 whole entry, looked up): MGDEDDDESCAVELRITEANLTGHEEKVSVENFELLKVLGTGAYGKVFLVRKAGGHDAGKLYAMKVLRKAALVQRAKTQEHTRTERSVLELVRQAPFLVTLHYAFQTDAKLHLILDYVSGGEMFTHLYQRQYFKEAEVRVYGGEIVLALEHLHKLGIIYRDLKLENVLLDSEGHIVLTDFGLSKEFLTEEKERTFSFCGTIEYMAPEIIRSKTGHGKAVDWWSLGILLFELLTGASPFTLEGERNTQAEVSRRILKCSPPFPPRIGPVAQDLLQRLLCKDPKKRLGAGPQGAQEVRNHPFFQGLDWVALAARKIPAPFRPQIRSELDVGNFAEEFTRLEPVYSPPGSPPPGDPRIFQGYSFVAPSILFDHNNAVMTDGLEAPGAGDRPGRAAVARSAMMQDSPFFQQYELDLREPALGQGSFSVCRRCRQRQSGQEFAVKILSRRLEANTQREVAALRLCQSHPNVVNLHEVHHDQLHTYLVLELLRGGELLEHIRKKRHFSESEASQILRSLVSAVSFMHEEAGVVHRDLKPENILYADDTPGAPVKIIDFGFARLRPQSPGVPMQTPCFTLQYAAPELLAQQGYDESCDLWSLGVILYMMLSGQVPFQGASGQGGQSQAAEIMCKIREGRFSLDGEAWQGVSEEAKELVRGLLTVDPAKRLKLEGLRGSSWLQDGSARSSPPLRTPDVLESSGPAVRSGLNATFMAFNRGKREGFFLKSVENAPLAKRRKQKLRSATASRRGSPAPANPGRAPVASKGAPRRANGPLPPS
Sequence of TGF-beta receptor type-2 (Homo sapiens) (P37173 whole entry): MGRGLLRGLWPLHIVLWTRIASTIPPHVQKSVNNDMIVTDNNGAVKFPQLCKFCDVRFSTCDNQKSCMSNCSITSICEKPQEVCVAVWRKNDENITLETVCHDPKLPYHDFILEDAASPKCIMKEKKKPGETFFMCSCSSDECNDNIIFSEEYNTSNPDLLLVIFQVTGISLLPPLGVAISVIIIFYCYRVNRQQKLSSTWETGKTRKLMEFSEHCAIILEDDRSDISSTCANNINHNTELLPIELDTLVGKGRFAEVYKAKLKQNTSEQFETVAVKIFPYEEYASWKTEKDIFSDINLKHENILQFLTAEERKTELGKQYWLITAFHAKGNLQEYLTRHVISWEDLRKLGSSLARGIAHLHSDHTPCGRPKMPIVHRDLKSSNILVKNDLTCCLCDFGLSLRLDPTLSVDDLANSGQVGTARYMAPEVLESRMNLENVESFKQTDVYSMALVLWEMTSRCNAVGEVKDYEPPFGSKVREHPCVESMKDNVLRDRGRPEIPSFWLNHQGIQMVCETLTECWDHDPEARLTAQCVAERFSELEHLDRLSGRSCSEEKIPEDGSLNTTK
Sequence of Cyclin-dependent kinase 7 (Homo sapiens) (P50613 whole entry): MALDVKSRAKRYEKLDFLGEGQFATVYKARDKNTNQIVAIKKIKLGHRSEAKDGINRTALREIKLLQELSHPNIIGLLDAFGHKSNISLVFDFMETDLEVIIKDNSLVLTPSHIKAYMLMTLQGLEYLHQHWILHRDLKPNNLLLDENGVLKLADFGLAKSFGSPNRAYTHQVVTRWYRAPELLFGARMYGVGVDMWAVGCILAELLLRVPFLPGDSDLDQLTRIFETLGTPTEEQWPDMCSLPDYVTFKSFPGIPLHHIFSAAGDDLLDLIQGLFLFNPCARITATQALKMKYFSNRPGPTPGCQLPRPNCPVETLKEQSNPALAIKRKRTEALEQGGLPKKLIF

For `COc1ccc2c(c1)[nH]c1c(Cl)nccc12`, the outcome in the data set with Pancreatic islet [1] and in the data set on Pancreatic islet [2] was Active.
Regarding `COc1ccc2c(c1)[nH]c1c(C)nccc12` [HARMINE], the Activity in [3] stood at 69%; in data set [4] it was 15%; in data set [5], 55%; in data set [6], 29%; in data set [7], 11%; in [8], 72%. The Activity amounted to 15% in data set [9]; 73% in data set [10]; 78% in data set [11]; 12% in data set [12]; 45% in [13]; 6.1% in data set [14]. The Activity in data set [15] was determined as 9.4%; in data set [16], 21%; in data set [17], 8.6%; in data set [18], 100%; in data set [19], 23%; in data set [20], 17%. In addition, the Activity is 21% in data set [21]; 36% in data set [22]; 19% in [23]; 83% in data set [24]; “Toxic” in [25]; 78% in [26]. Further, the Activity amounted to 39% in data set [27] and 40% in data set [28]. The outcome in the data set with Pancreatic islet [2] was Active.
For `COc1ccc2c(c1)[nH]c1c(C)nc(CO)cc12`, the Activity entry was “Non-Toxic” in data set [29], 0% in data set [5] and “Dose-dependent effect” in the data set with Pancreatic islet [30]. Also, the outcome in the data set with Pancreatic islet [1] and in the data set on Pancreatic islet [2] was Active. In addition, the inhibition entry in [31] was “Active”.
On to `COc1ccc2c(c1)[nH]c1c(N3CCCC3c3ccccc3)nccc12` (stereo not given), for which the result in the data set on Pancreatic islet [2] was inactive.
As for `COc1ccc2c(c1)[nH]c1c(CO)nccc12`, the Activity result in data set [29] was “Non-Toxic”; with Pancreatic islet [30] it was “Dose-dependent effect”. Besides, the result with Pancreatic islet [1] and in the data set with Pancreatic islet [2] was Active. The inhibition result in data set [31] is “Active”.
For the compound `COc1ccc2c(c1)[nH]c1c(N3CCCC3)nccc12`, the result in the data set with Pancreatic islet [2] was inactive.
Regarding `COc1ccc2c(c1)[nH]c1c(N3CCCC3Cc3ccccc3)nccc12` (stereo not given), in the data set on Pancreatic islet [2], the outcome was inactive.
On to `COc1ccc2c(c1)[nH]c1c(C(C)=O)nccc12`, for which the outcome in the data set with Pancreatic islet [1] was Active.
For the compound `COc1ccc2c(c1)[nH]c1c(N3CCC3)nccc12`, the result with Pancreatic islet [2] was Active.

These data come from ChEMBL document CHEMBL4145671, “Development of Kinase-Selective, Harmine-Based DYRK1A Inhibitors that Induce Pancreatic Human β-Cell Proliferation” (J Med Chem, 2018).
